Consider two compounds from ChEMBL document CHEMBL3580634, “Discovery of a high affinity and selective pyridine analog as a potential positron emission tomography imaging agent for cannabinoid type 2 receptor” (J Med Chem, 2015).

Usually Ki stands for a dissociation constant, usually derived from enzyme kinetics or from competition with a known ligand. Lower therefore signals higher affinity. Broadly, the logD is the decadic logarithm of the distribution of all forms, ionised or not, between an organic phase and buffer at a given pH. A higher logD goes with a more lipophilic compound.

Molecules are shown by their SMILES.

The nature of data set [1]: Ratio of drug level in brain to plasma in ip dosed rat. The format is ADME, organism-based. The note with it: read-out: BPR.
Data set [2] can be described thus: Drug level in brain of ip dosed rat after 1 hr. The format is ADME, organism-based. The note with it: read-out: Drug uptake.
In data set [3] the target is T1, Cannabinoid receptor 2 (Homo sapiens, UniProt P34972). The data set can be described thus: Binding affinity to human CB2 receptor. The procedure, abridged: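 Competition binding with [³H]CP-55,940 on membranes from CHO cells expressing human CB2. Buffer: 50 mM Tris, 5 mM MgCl₂, 2.5 mM EGTA, 0.1% fatty-acid-free BSA, pH 7.4. Incubated 1 h at 30 °C with shaking, then rapid filtration through 0.5% polyethylenimine-coated filters. Ki from nonlinear regression, using Kd from saturation experiments. Single experiment, triplicates, 10 concentrations.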
T1 sequence (P34972 whole entry): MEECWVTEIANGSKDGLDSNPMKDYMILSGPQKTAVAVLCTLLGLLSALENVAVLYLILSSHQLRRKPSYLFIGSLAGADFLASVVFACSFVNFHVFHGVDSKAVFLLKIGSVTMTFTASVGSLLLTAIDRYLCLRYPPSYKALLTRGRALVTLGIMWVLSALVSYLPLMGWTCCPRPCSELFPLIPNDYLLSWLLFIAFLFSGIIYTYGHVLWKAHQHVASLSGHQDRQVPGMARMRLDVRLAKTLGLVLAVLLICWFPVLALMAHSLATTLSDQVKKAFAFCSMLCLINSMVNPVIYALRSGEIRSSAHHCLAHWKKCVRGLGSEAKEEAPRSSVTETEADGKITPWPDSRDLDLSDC

Data set [4] can be described thus: Stability in rat plasma assessed as intact compound remaining at 4 MBq at 37 degC incubated for 5 to 20 mins by radio-TLC method. Format: ADME, cell-free. The note with it: read-out: Stability. The gist of the method:
(§1)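 Mouse, rat or human plasma was incubated with formulated radiotracer (4 MBq) at 37 °C with shaking. Aliquots taken at 5, 10, 15 and 20 min were quenched with ice-cold acetonitrile and centrifuged. Supernatant was analysed by radio-TLC in hexane/EtOAc (1:1).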

Data set [5] has as its system Plasma. The data set can be described thus: Stability in human plasma assessed as compound degradation at 4 MBq at 37 degC […] by radio-TLC method. Format: ADME, cell-free. The note with it: 40 min.
The subject of data set [6] is Spleen. The data set can be described thus: Biodistribution in Wistar rat spleen at 11 to 18 MBq, iv treated with 1.5 mg/kg CB2 ligand GW405833 injected 10 mins after compound dosing by PET/CT imaging method. Format: ADME, organism-based. To be noted: in vivo. The gist of the method:
(§2)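 Isoflurane-anaesthetized male Wistar rats received 11–18 MBq (0.06–0.09 nmol) tracer via tail vein. Dynamic PET ran 60 min from injection, then CT. For displacement, 1.5 mg/kg blocker was given iv 10 min after tracer; 2 rats per condition. Temperature held at 37 °C. Reconstruction by 2D-OSEM without attenuation correction. Uptake given as SUV.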

A short description of data set [7]: Lipophilicity, log D of the compound in n-octanol/phosphate buffer pH 7.4 by shake flask method. Format: physicochemical.
For data set [8], the system named is Brain. The data set can be described thus: Biodistribution in brain of mouse model of LPS-induced neuroinflammation at 10 to 27 MBq, iv treated with 2 mg/kg CB2 ligand GW405833 injected 30 mins before PECT acquisition by PET imaging method. Format: ADME, organism-based. The note with it: in vivo, 0.5 h. The procedure, abridged: (§3)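 Male CD-1 mice got 10 mg/kg LPS (E. coli O111:B4) or saline ip 5 days before PET. Under isoflurane, 10–27 MBq tracer was injected via tail vein, with 60 min PET then CT. For blocking, 2.0 mg/kg blocker or vehicle was given sc 30 min before tracer. Whole-brain ROI was taken on an MRI T2 template, expressed as SUV; n = 2 per condition.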

The subject of data set [9] is Spleen. The data set can be described thus: Biodistribution in mouse spleen at 0.2 nM incubated for 15 mins in presence of 5 uM CB2 ligand GW405833 by autoradiography. Format: ADME. The note with it: 0.25 h, 0.0002 µM. The gist of the method:
(§4)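 Mouse or rat spleen cryosections (20 μm) were thawed on ice and preconditioned in 50 mM Tris/HCl, 5% BSA, pH 7.4, then incubated 15 min at rt with 0.2 nM radioligand, alone or with 5 μM blocker. Washed in Tris/HCl with 1% BSA and 5% EtOH (2 × 2 min) and water on ice, then exposed 30 min to phosphor imager plates.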

The subject of data set [10] is Spleen. The data set can be described thus: Biodistribution in Wistar rat spleen at 11 to 18 MBq, iv treated with 1.5 mg/kg CB2 ligand GW405833 injected 10 mins after compound dosing and measured 15 mins after GW405833 dosing by PET/CT imaging method. Format: ADME, organism-based. To be noted: in vivo, 0.25 h. The gist of the method: as §2
Data set [11] concerns Spleen. The data set can be described thus: Biodistribution in Wistar rat spleen at 11 to 18 MBq, iv measured after 10 mins by PET/CT imaging method. The format is ADME, organism-based. To be noted: in vivo. The procedure, abridged:
as §2

Data set [12] deals with Spleen. The data set can be described thus: Biodistribution in Wistar rat spleen at 11 to 18 MBq, iv measured during first 10 mins by PET/CT imaging method. The format is ADME, organism-based. To be noted: in vivo. The procedure, abridged: as §2
Data set [13] concerns Liver. The data set can be described thus: Biodistribution in Wistar rat liver at 6 to 10 MBq, iv measured after 15 mins by gamma counting method. The format is ADME, organism-based. To be noted: in vivo, 0.25 h. The procedure, abridged:
(§5)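 Male Wistar rats (5 weeks old) received 6–10 MBq (0.03–0.05 nmol) tracer via tail vein. For blocking, 1.5 mg/kg blocker was given iv shortly before the tracer (n = 3). Rats were decapitated under isoflurane at 15 min pi. Organs were weighed and gamma-counted, expressed as normalized %ID/g tissue (per 1 kg body weight). One baseline animal was excluded for paravenous injection.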

Data set [14] can be described thus: Drug metabolism in Wistar rat urine assessed as hydrophilic radio-metabolites level at 48 MBq, iv measured after 5 to 20 mins by radio-TLC method. The format is ADME, organism-based. To be noted: in vivo. The procedure, abridged: (§6)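 After iv tracer, rat plasma was taken at 5, 10 and 20 min. Urine and brain were collected at 20 min sacrifice. Plasma was separated at 5000g, 5 min, 4 °C. Proteins in plasma, urine and PBS brain homogenate were precipitated with cold acetonitrile and centrifuged. Supernatants were run by radio-TLC in hexane/EtOAc (1:1), reported as % of total activity.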

Data set [15] deals with T1, Cannabinoid receptor 2. The data set can be described thus: Displacement of [3H]CP-55,940 from human CB2 receptor expressed in CHO cell membranes. The procedure, abridged: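 Membranes from CHO cells expressing human or murine CB2 were incubated with [3H]CP-55,940 in 50 mM Tris, 5 mM MgCl2, 2.5 mM EGTA, 0.1% fatty-acid-free BSA, pH 7.4, 1 h at 30 °C with shaking. Reaction stopped by filtration through PEI-coated GF/B. Ki from nonlinear regression using saturation-derived Kd. Ten concentrations in triplicate.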

In data set [16] the test system is Spleen. The data set can be described thus: Biodistribution in rat spleen at 0.2 nM incubated for 15 mins by autoradiography. Format: ADME. To be noted: 0.25 h, 0.0002 µM. The gist of the method:
as §4

Data set [17] deals with Small intestine. The data set can be described thus: Biodistribution in Wistar rat small intestine at 6 to 10 MBq, iv measured after 15 mins by gamma counting method. The format is ADME, organism-based. To be noted: in vivo, 0.25 h. The gist of the method: as §5
In data set [18] the test system is Brain. The data set can be described thus: Biodistribution in brain of mouse model of LPS-induced neuroinflammation at 10 to 27 MBq, iv treated with 10 mg/kg LPS 5 days before PET scan by PET imaging method. The format is ADME, organism-based. To be noted: in vivo, 120 h. The gist of the method:
as §3

In data set [19] the test system is Brain. The data set can be described thus: Biodistribution in Wistar rat brain at 6 to 10 MBq, iv measured after 15 mins by gamma counting method. The format is ADME, organism-based. To be noted: in vivo, 0.25 h. The procedure, abridged: as §5
Data set [20] in a line: Biodistribution in Wistar rat plasma assessed as intact parent tracer level at 48 MBq, iv measured after 5 mins by radio-TLC method. The format is ADME, organism-based. To be noted: read-out: Drug uptake. The gist of the method:
as §6

Data set [21] concerns Brain. The data set can be described thus: Biodistribution in Wistar rat brain at 48 MBq, iv measured after 20 mins by radio-TLC method. The format is ADME, organism-based. To be noted: in vivo.
Data set [22] can be described thus: Biodistribution in Wistar rat plasma assessed as intact parent tracer level at 48 MBq, iv measured after 10 mins by radio-TLC method. The format is ADME, organism-based. The note with it: read-out: Drug uptake. The procedure, abridged: as §6
A short description of data set [23]: Biodistribution in Wistar rat plasma assessed as intact parent tracer level at 48 MBq, iv measured after 20 mins by radio-TLC method. The note with it: read-out: Drug uptake. Format: ADME, organism-based. The gist of the method: as §6
Data set [24] concerns Spleen. The data set can be described thus: Biodistribution in Wistar rat spleen at 6 to 10 MBq, iv treated with 1.5 mg/kg CB2 ligand GW405833 injected 1 mins after compound dosing by gamma counting method. The format is ADME, organism-based. To be noted: in vivo.
Data set [25] is described as follows: Stability in mouse plasma assessed as intact compound remaining at 4 MBq at 37 degC incubated for 5 to 20 mins by radio-TLC method. Format: ADME, cell-free. The note with it: read-out: Stability. The gist of the method: as §1
The test system of data set [26] is Spleen. The data set can be described thus: Biodistribution in rat spleen at 0.2 nM incubated for 15 mins in presence of 5 uM CB2 ligand GW405833 by autoradiography. The format is ADME. To be noted: 0.25 h, 0.0002 µM. The gist of the method: as §4
Data set [27] in a line: Lipophilicity, log D of the radio-labeled compound in n-octanol/phosphate buffer pH 7.4 by shake flask method. Format: physicochemical. The procedure, abridged: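 Formulated radiotracer (8 MBq) was added to n-octanol and phosphate buffer pH 7.4, each presaturated with the other, shaken 15 min and centrifuged 5000g 5 min. Radioactivity in both phases was gamma-counted and D taken as their ratio; n = 5.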

For data set [28], the system named is Spleen. The data set can be described thus: Biodistribution in mouse spleen at 0.2 nM incubated for 15 mins by autoradiography. The format is ADME. To be noted: 0.25 h, 0.0002 µM. The procedure, abridged:
as §4

On to `COc1ccc2c(c1)c(CCN1CCOCC1)c(C)n2C(=O)c1cccc(Cl)c1Cl`, for which, in data set [1], the Kp was determined as 5. The concentration at 1 h in data set [2] was above 100 nM. The Ki in [3] is 3.9 nM.

Consider `CCOC(=O)C(CC)(CC)NC(=O)c1ccc(N2CC(O[11CH3])C2)c(OCC2CC2)n1`, for which the remaining at 4 MBq was 86% in data set [4] and 84% in data set [25]. Also, in data set [5], the Stability entry is given as “Stable”. Besides, the Drug uptake result in [6] was “Not Active”; in [8], “Not Active”; in data set [9], “Not Active”; in data set [10], “Not Active”; in data set [11] it was “Not Active”; in [12], “Active”. Besides, the Drug uptake entry in [13] is given as “Active”; in [16], “Active”; in [17], “Active”; in [18], “Active”; in data set [19], “Not Active”; in data set [21], “Not Active”. In addition, the figures for the Drug uptake result in [24], in [26] and in [28] were “Not Active”, “Not Active” and “Active”, respectively. Also, the logD in [7] and in data set [27] was 1.94 in each case. The Drug metabolism entry in [14] is reported as “metabolite_detected”. Moreover, the Ki in data set [15] worked out at 2.5 nM. In [20], the remaining at 5 min came to 51%. For the same compound, the remaining at 10 min in data set [22] turned out to be 37%. The remaining at 20 min in [23] was 21%.
